Measurements published in ChEMBL document CHEMBL3525907, “Studies on the metabolism and biological activity of the epimers of sulindac” (Drug Metab Dispos, 2011).
Values belong to the molecule of their own block, whether it stands above or below them. Calls of active or inactive are those of the source. The calls are words filed in the database; no cut-off is given here.

Key:
[1] = molecular target: T1, Methionine-R-sulfoxide reductase B1 (Rattus norvegicus, UniProt Q52KJ8); assay: Drug metabolism in rat liver G50 fraction assessed as MSRB1-mediated DABS-Met formation measured per mg of protein at 200 uM by HPLC analysis; format: ADME, tissue-based
T1 sequence (Q52KJ8 whole entry): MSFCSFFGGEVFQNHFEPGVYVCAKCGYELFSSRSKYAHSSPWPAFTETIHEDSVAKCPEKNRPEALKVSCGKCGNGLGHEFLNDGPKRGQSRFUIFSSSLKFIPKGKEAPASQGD
How it was run: (§1)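 Rat liver purification fractions (DEAE, G50 peak) assayed with 200 μM DABS-R-Met(o) in 100 mM Tris pH 7.4, DTT (15 mM) or Trx system (1 mM NADPH, TrxB, TrxA) as reductant, 37°C; acetonitrile stop; DABS-Met resolved on C18 HPLC, absorbance 436 nm; activity per mg protein, expressed as purification factor.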

[2] = molecular target: T1, Methionine-R-sulfoxide reductase B1; assay: Drug metabolism in rat liver DEAE fraction assessed as MSRB1-mediated DABS-Met formation measured per mg of protein at 200 uM by HPLC analysis; format: ADME, tissue-based; how it was run: as §1
[3] = molecular target: T1, Methionine-R-sulfoxide reductase B1; assay: Drug metabolism in rat liver S100 fraction assessed as MSRB1-mediated DABS-Met formation measured per mg of protein at 200 uM by HPLC analysis; format: ADME, tissue-based
How it was run: (§2)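 Fractions (S-100, 30–70% ammonium sulfate cut) from rat liver purification; aliquots incubated with 200 μM (R)-sulindac or 200 μM DABS-R-Met(o) in 100 mM Tris pH 7.4 with 15 mM DTT or Trx system (1 mM NADPH, TrxB, TrxA), 37°C. Stopped with acetonitrile; C18 HPLC, sulindac sulfide at 330 nm, DABS-Met at 436 nm. Specific activity as nmol product/mg protein/h.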

[4] = molecular target: T1, Methionine-R-sulfoxide reductase B1; assay: Drug metabolism in rat liver ammonium sulfate fraction assessed as MSRB1-mediated DABS-Met formation measured per mg of protein at 200 uM by HPLC analysis; format: ADME, tissue-based; how it was run: as §2
[5] = molecular target: T1, Methionine-R-sulfoxide reductase B1; assay: Activity of MSRB1 in rat liver S100 fraction assessed as enzyme-mediated drug metabolism measured per mg of protein at 200 uM by HPLC analysis; format: ADME
How it was run: (§3)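 Fractions from rat liver reductase purification (S-100, 30–70% ammonium sulfate cut, DEAE pool, G50 gel filtration) incubated with 200 μM (R)-sulindac in 100 mM Tris pH 7.4 with 15 mM DTT, 37°C, 100 μl; stopped with acetonitrile; sulindac sulfide quantified by C18 HPLC at 330 nm; specific activity as nmol product/mg protein/h.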

[6] = molecular target: T1, Methionine-R-sulfoxide reductase B1; assay: Activity of MSRB1 in rat liver ammonium sulfate fraction assessed as enzyme-mediated drug metabolism measured per mg of protein at 200 uM by HPLC analysis; format: ADME; how it was run: as §3
[7] = molecular target: T1, Methionine-R-sulfoxide reductase B1; assay: Activity of MSRB1 in rat liver DEAE fraction assessed as enzyme-mediated drug metabolism measured per mg of protein at 200 uM by HPLC analysis; format: ADME; how it was run: as §3
[8] = molecular target: T1, Methionine-R-sulfoxide reductase B1; assay: Activity of MSRB1 in rat liver G50 fraction assessed as enzyme-mediated drug metabolism measured per mg of protein at 200 uM by HPLC analysis; format: ADME; how it was run: as §3
[9] = molecular target: Cytochrome P450 3A2 (Rattus norvegicus, UniProt P05183); assay: Drug metabolism assessed as rat recombinant CYP3A2-mediated sulindac sulfone formation measured per pmol of protein at 500 uM after 90 mins by HPLC analysis; format: ADME; conditions: recombinant enzyme, 1.5 h
Cytochrome P450 3A2, sequence (P05183 whole entry): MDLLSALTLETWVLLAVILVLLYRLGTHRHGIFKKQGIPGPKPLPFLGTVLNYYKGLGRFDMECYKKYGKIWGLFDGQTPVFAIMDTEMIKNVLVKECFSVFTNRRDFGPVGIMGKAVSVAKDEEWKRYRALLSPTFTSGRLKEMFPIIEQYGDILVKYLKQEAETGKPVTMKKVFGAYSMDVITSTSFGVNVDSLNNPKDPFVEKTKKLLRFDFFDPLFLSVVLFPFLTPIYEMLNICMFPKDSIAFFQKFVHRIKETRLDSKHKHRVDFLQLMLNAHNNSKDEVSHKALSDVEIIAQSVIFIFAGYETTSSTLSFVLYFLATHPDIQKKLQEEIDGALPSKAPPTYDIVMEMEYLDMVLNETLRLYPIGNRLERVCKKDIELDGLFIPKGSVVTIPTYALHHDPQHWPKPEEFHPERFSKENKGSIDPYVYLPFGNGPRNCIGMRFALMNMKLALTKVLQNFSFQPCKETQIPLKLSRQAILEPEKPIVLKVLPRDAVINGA
How it was run: (§4)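 Recombinant rat or human P450 Supersomes (some with cytochrome b5, variable reductase) incubated with (R)-sulindac at 500 μM or (S)-sulindac at 200 μM plus NADPH-regenerating system in 100 mM potassium phosphate pH 7.4 at 37°C, linear up to 90 min; acetonitrile stop; sulfone by C18 HPLC at 330 nm; ≥3 runs; pmol/pmol enzyme/h, mean ± S.E.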

[10] = molecular target: Cytochrome P450 2C8 (Homo sapiens, UniProt P10632); assay: Drug metabolism assessed as human recombinant CYP2C8-mediated sulindac sulfone formation measured per pmol of protein at 500 uM after 90 mins by HPLC analysis; format: ADME; conditions: recombinant enzyme, 1.5 h; how it was run: as §4
Cytochrome P450 2C8, sequence (P10632 whole entry): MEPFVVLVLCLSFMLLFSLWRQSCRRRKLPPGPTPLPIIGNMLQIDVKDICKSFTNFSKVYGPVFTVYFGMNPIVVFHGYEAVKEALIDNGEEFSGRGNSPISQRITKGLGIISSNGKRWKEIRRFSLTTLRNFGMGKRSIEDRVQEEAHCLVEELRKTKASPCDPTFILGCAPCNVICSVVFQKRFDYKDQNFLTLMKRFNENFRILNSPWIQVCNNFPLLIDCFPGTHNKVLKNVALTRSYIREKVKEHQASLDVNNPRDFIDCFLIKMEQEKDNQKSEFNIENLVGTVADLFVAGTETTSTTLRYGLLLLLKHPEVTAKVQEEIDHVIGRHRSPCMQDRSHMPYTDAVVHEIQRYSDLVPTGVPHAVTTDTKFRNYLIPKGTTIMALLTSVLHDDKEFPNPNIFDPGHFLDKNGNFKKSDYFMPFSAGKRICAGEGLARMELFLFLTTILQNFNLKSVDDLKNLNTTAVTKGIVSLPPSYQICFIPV

[11] = test system: Zone of skin; assay: Drug metabolism in Sprague-Dawley rat skin assessed as sulindac sulfone formation at 2 mg, ip after 0.5 to 4 hrs by HPLC analysis; conditions: in vivo
[12] = test system: Zone of skin; assay: Drug metabolism in Sprague-Dawley rat skin assessed as sulindac sulfide formation at 2 mg, ip after 0.5 to 4 hrs by HPLC analysis; conditions: in vivo
[13] = molecular target: Cytochrome P450 2B1 (Rattus norvegicus, UniProt P00176); assay: Drug metabolism assessed as rat recombinant CYP2B1-mediated sulindac sulfone formation measured per pmol of protein at 500 uM after 90 mins by HPLC analysis; format: ADME; conditions: recombinant enzyme, 1.5 h; how it was run: as §4
Cytochrome P450 2B1, sequence (P00176 whole entry): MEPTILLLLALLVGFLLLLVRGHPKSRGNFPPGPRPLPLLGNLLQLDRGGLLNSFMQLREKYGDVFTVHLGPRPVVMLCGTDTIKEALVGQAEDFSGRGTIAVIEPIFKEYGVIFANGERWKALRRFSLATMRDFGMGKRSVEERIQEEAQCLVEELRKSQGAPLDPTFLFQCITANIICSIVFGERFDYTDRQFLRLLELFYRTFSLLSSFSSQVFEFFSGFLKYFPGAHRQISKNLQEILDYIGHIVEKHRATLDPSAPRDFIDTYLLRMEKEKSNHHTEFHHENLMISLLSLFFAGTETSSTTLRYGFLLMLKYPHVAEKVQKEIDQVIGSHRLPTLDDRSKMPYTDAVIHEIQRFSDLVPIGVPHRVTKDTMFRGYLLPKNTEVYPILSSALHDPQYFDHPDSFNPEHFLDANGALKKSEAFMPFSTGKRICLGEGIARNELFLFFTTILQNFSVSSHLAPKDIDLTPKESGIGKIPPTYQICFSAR

[14] = Drug metabolism in human HepG2 cells assessed as induction of cytochrome P450-mediated sulindac sulfone formation at 125 uM preincubated for 2 to 24 hrs followed by compound-washout and fresh compound addition measured after 1 hr by HPLC analysis; format: ADME, cell-based; conditions: hepg2, 1 h
How it was run: (§5)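 HepG2 cells in MEM/10% FBS grown to 80% confluence, pretreated 2–24 h with 125 μM (R)- or (S)-sulindac at 37°C, 5% CO2; washed with PBS, then 200 μM (R)- or (S)-sulindac in fresh medium for 1 h at 37°C; medium mixed with 3 volumes acetonitrile and analysed by HPLC for sulfone.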

[15] = molecular target: Cytochrome P450 1A2 (Homo sapiens, UniProt P05177); assay: Drug metabolism assessed as human recombinant CYP1A2-mediated sulindac sulfone formation measured per pmol of protein at 500 uM after 90 mins by HPLC analysis; format: ADME; conditions: recombinant enzyme, 1.5 h; how it was run: as §4
Cytochrome P450 1A2 (Homo sapiens, UniProt P05177), sequence (P05177 whole entry): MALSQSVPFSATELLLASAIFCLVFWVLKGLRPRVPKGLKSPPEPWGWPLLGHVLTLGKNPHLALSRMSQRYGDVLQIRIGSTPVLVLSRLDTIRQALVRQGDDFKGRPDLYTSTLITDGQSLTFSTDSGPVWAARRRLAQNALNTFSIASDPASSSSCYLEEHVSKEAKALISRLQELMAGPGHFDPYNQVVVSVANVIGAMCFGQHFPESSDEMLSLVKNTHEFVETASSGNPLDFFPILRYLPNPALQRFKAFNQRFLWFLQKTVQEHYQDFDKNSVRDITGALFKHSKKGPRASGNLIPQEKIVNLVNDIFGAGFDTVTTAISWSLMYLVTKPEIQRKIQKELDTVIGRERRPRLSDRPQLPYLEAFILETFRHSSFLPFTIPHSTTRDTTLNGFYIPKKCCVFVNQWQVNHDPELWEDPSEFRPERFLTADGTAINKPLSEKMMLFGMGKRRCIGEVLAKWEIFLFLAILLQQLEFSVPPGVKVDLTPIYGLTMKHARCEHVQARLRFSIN

[16] = molecular target: Cytochrome P450 2C9 (Homo sapiens, UniProt P11712); assay: Drug metabolism assessed as human recombinant CYP2C9-mediated sulindac sulfone formation measured per pmol of protein at 500 uM after 90 mins by HPLC analysis; format: ADME; conditions: recombinant enzyme, 1.5 h; how it was run: as §4
Cytochrome P450 2C9, sequence (P11712 whole entry): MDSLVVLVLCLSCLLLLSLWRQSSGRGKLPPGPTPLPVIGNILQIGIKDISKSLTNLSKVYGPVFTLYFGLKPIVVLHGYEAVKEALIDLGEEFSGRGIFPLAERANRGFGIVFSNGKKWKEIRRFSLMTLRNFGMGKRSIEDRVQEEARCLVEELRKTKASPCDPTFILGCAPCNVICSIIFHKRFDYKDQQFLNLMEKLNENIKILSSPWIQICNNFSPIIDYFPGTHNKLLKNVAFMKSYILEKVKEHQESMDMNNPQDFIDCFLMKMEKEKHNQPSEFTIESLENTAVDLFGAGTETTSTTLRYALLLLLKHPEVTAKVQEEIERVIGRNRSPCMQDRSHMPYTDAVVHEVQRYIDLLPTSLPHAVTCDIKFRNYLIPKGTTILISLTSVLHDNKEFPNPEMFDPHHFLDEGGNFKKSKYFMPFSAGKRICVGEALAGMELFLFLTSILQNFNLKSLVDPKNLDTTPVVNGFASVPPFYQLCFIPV

[17] = test system: MRC5; assay: Cytoprotective activity in TBHP-induced human MRC5 cells at 500 uM incubated for 48 hrs prior to TBHP-challenge measured after 2 hrs; format: functional, cell-based
How it was run: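 Normal lung cells preincubated 48 h with 500 μM (R)- or (S)-sulindac or no drug, then challenged with TBHP; viability expressed as percent of cells not exposed to TBHP; mean and S.E. of five repeats; p < 0.05 versus no-drug controls.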

[18] = test system: Liver microsome; assay: Drug metabolism in rat liver microsomes at […] after 60 mins by HPLC analysis; format: ADME; conditions: 1 h
How it was run: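 Uninduced rat liver microsomes (100,000g pellet, washed), 20–80 μg protein, incubated with 20 nmol sulindac epimer in 100 μl 100 mM potassium phosphate pH 7.4 with NADPH-regenerating system (1.5 mM NADPH, 5 mM glucose 6-phosphate, G6PDH, 5 mM MgCl2), 60 min, 37°C. Stopped with 3 volumes acetonitrile; sulfone quantified by C18 HPLC. Six rat preparations.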

[19] = molecular target: Cytochrome P450 2D6 (Homo sapiens, UniProt P10635); assay: Drug metabolism assessed as human recombinant CYP2D6-mediated sulindac sulfone formation measured per pmol of protein at 500 uM after 90 mins by HPLC analysis; format: ADME; conditions: recombinant enzyme, 1.5 h; how it was run: as §4
Cytochrome P450 2D6, sequence (P10635 whole entry): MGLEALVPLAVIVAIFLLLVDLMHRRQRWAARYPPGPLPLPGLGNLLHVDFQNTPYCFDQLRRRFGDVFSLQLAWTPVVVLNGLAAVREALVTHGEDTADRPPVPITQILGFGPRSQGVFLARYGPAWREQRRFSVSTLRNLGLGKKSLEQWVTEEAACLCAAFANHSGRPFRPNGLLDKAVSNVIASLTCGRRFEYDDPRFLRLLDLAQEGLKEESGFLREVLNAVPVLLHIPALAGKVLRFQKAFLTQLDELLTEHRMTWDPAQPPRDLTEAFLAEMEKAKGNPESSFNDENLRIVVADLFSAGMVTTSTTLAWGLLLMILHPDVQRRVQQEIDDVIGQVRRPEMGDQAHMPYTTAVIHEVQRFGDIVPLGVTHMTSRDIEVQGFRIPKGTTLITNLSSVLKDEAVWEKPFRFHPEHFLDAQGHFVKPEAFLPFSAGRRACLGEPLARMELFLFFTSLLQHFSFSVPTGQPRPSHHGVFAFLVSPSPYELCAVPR

[20] = molecular target: T1, Methionine-R-sulfoxide reductase B1; assay: Drug metabolism in rat liver DEAE fraction assessed as MSRB1-mediated reduced product formation measured per mg of protein at 200 uM by HPLC analysis; format: ADME, tissue-based; how it was run: as §3
[21] = molecular target: Cytochrome P450 2C19 (Homo sapiens, UniProt P33261); assay: Drug metabolism assessed as human recombinant CYP2C19-mediated sulindac sulfone formation measured per pmol of protein at 500 uM after 90 mins by HPLC analysis; format: ADME; conditions: recombinant enzyme, 1.5 h; how it was run: as §4
[22] = molecular target: Cytochrome P450 1A1 (Rattus norvegicus, UniProt P00185); assay: Drug metabolism assessed as rat recombinant CYP1A1-mediated sulindac sulfone formation measured per pmol of protein at 500 uM after 90 mins by HPLC analysis; format: ADME; conditions: recombinant enzyme, 1.5 h; how it was run: as §4
Cytochrome P450 1A1, sequence (P00185 whole entry): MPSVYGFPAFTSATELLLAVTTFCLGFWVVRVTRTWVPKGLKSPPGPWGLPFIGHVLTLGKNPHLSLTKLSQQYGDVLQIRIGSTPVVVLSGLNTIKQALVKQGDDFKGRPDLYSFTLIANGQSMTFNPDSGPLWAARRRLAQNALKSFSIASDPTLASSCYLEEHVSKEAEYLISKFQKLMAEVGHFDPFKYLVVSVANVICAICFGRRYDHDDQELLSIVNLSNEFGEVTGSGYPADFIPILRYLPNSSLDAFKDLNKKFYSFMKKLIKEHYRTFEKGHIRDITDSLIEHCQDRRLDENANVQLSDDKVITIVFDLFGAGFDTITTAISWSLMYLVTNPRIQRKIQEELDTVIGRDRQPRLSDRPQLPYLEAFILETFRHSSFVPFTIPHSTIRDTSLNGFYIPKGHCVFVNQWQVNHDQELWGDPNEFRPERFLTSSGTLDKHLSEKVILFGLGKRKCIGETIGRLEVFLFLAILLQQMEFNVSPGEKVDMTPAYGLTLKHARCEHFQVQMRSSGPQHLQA

[23] = molecular target: Methionine-R-sulfoxide reductase B2, mitochondrial (Homo sapiens, UniProt Q9Y3D2); assay: Drug metabolism assessed as human MSRB2-mediated reduced product formation; format: ADME
Methionine-R-sulfoxide reductase B2, mitochondrial, sequence (Q9Y3D2 whole entry): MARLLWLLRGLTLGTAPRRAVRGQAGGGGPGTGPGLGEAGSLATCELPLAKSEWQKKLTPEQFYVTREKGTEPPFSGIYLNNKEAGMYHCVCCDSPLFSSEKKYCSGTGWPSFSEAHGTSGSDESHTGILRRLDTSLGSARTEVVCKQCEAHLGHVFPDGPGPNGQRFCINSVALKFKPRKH

[24] = Drug metabolism assessed as Escherichia coli MSRB-mediated reduced product formation; format: ADME
[25] = molecular target: T1, Methionine-R-sulfoxide reductase B1; assay: Drug metabolism in rat liver G50 fraction assessed as MSRB1-mediated reduced product formation measured per mg of protein at 200 uM by HPLC analysis; format: ADME, tissue-based; how it was run: as §3
[26] = test system: A549; assay: Potentiation of TBHP-induced cytotoxicity in human A549 cells at 500 uM incubated for 48 hrs prior to TBHP-challenge measured after 2 hrs; format: functional, cell-based
[27] = molecular target: Cytochrome P450 1B1 (Homo sapiens, UniProt Q16678); assay: Drug metabolism assessed as human recombinant CYP1B1-mediated sulindac sulfone formation measured per pmol of protein at 500 uM after 90 mins by HPLC analysis; format: ADME; conditions: recombinant enzyme, 1.5 h; how it was run: as §4
[28] = test system: Plasma; assay: Drug metabolism in Sprague-Dawley rat plasma assessed as sulindac sulfide formation at 2 mg, ip after 0.5 to 4 hrs by HPLC analysis; conditions: in vivo
[29] = molecular target: T1, Methionine-R-sulfoxide reductase B1; assay: Drug metabolism in rat liver ammonium sulfate fraction assessed as MSRB1-mediated reduced product formation measured per mg of protein at 200 uM by HPLC analysis; format: ADME, tissue-based; how it was run: as §2
[30] = molecular target: T1, Methionine-R-sulfoxide reductase B1; assay: Drug metabolism in rat liver S100 fraction assessed as MSRB1-mediated reduced product formation measured per mg of protein at 200 uM by HPLC analysis; format: ADME, tissue-based; how it was run: as §2
[31] = Drug metabolism in rat liver cytosolic fraction at 20 nM after 60 mins by HPLC analysis; format: ADME, tissue-based; conditions: cytosol, 1 h
[32] = molecular target: Cytochrome P450 1A2 (Rattus norvegicus, UniProt P04799); assay: Drug metabolism assessed as rat recombinant CYP1A2-mediated sulindac sulfone formation measured per pmol of protein at 500 uM after 90 mins by HPLC analysis; format: ADME; conditions: recombinant enzyme, 1.5 h; how it was run: as §4
Cytochrome P450 1A2 (Rattus norvegicus, UniProt P04799), sequence (P04799 whole entry): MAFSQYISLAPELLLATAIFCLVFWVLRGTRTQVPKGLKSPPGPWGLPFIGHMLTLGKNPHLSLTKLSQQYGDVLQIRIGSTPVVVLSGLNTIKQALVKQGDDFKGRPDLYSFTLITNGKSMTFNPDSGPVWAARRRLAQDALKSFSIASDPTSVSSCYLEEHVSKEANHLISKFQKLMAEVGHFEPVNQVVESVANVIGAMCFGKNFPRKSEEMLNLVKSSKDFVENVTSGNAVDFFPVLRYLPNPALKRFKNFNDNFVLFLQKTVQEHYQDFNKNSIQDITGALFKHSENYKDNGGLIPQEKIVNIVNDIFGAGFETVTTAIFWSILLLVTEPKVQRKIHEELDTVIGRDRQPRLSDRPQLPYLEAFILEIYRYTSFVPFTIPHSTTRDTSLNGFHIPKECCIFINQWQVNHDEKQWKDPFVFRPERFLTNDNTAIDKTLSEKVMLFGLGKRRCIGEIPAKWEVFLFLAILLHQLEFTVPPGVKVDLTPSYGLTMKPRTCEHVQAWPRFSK

[33] = Activity of cytochrome P450 in human HepG2 cells assessed as enzyme-mediated drug metabolism at 125 uM preincubated for 2 to 24 hrs followed by compound-washout and fresh compound addition measured after 1 hr by HPLC analysis; format: ADME, cell-based; conditions: hepg2, 1 h; how it was run: as §5
[34] = molecular target: Methionine-R-sulfoxide reductase B3 (Homo sapiens, UniProt Q8IXL7); assay: Drug metabolism assessed as human MSRB3-mediated reduced product formation; format: ADME
Methionine-R-sulfoxide reductase B3, sequence (Q8IXL7 whole entry): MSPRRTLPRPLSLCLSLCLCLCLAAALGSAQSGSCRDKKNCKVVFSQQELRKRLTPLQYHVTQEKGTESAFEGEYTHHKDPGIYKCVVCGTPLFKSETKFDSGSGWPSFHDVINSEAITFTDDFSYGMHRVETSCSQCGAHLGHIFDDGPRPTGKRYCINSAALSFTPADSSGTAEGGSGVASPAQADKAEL

[35] = test system: Plasma; assay: Drug metabolism in Sprague-Dawley rat plasma assessed as sulindac sulfone formation at 2 mg, ip after 0.5 to 4 hrs by HPLC analysis; conditions: in vivo
[36] = test system: Liver microsome; assay: Drug metabolism in rat liver microsomes assessed as sulindac sulfone formation at 200 µM after 60 mins by HPLC analysis in presence of NADPH; conditions: 1 h
[37] = test system: Liver; assay: Drug metabolism in Sprague-Dawley rat liver assessed as sulindac sulfide formation at 2 mg, ip after 0.5 to 4 hrs by HPLC analysis; conditions: in vivo
[38] = molecular target: Cytochrome P450 3A4 (Homo sapiens, UniProt P08684); assay: Drug metabolism assessed as human recombinant CYP3A4-mediated sulindac sulfone formation measured per pmol of protein at 500 uM after 90 mins by HPLC analysis; format: ADME; conditions: recombinant enzyme, 1.5 h; how it was run: as §4
Cytochrome P450 3A4, sequence (P08684 whole entry): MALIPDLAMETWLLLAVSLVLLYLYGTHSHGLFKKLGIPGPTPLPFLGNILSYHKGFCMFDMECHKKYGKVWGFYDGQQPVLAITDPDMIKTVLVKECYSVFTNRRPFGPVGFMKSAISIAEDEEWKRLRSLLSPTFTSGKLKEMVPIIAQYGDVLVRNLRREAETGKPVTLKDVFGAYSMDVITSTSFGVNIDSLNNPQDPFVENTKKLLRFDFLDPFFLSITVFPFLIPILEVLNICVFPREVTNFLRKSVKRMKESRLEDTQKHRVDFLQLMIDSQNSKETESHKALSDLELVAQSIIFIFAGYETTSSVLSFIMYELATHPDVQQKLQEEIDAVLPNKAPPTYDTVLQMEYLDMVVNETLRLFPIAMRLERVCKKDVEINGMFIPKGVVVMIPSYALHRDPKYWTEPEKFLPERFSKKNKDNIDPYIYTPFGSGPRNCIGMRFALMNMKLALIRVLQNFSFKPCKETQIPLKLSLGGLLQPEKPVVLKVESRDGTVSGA

[39] = test system: Liver; assay: Drug metabolism in Sprague-Dawley rat liver assessed as sulindac sulfone formation at 2 mg, ip after 0.5 to 4 hrs by HPLC analysis; conditions: in vivo

Drug metabolism [1]: metabolite_detected | Drug metabolism [2]: metabolite_detected | Drug metabolism [3]: metabolite_detected | Drug metabolism [4]: metabolite_detected
Compound: CN(C)c1ccc(/N=N/c2ccc(S(=O)(=O)N[C@@H](CC[S@@+](C)[O-])C(=O)O)cc2)cc1

Drug metabolism [5]: metabolite_detected | Drug metabolism [6]: metabolite_detected | Drug metabolism [7]: metabolite_detected | Drug metabolism [8]: metabolite_detected
Compound: CSCC[C@H](NS(=O)(=O)c1ccc(/N=N/c2ccc(N(C)C)cc2)cc1)C(=O)O

Drug metabolism [9]: metabolite_not_detected | Drug metabolism [10]: metabolite_not_detected | Drug metabolism [11]: metabolite_detected | Drug metabolism [12]: metabolite_detected | Drug metabolism [13]: metabolite_not_detected | Drug metabolism [14]: metabolite_detected | Drug metabolism [15]: 130 pmol/h | Drug metabolism [16]: metabolite_not_detected | Drug metabolism [18]: metabolite_not_detected | Drug metabolism [19]: metabolite_not_detected | Drug metabolism [20]: 32.6 nmol/h | Drug metabolism [21]: metabolite_not_detected | Drug metabolism [22]: 380 pmol/h | Drug metabolism [23]: metabolite_not_detected | Drug metabolism [24]: metabolite_not_detected | Drug metabolism [25]: 1160 nmol/h | Drug metabolism [27]: 73 pmol/h | Drug metabolism [28]: metabolite_detected | Drug metabolism [29]: 5.6 nmol/h | Drug metabolism [30]: 4.2 nmol/h | Drug metabolism [31]: metabolite_not_detected | Drug metabolism [32]: 460 pmol/h | Drug metabolism [33]: metabolite_detected | Drug metabolism [34]: metabolite_not_detected | Drug metabolism [35]: metabolite_detected | Drug metabolism [36]: metabolite_detected | Drug metabolism [37]: metabolite_detected | Drug metabolism [38]: 47 pmol/h | Drug metabolism [39]: metabolite_detected
Compound: CC1=C(CC(=O)O)c2cc(F)ccc2/C1=C\c1ccc([S+](C)[O-])cc1 (single isomer, unassigned)
Activity [17]: Active | Activity [26]: Active
